BaF3 parental = parental Ba/F3 cell viability inhibition, counter-screen for JAK2V617F inhibitor project, murine pro-B, CellTiter-Glo luminescence; AID 1486, 2009; hit rate 1.1% among 220,000; CellTiter-Glo ATP luminescence; inhibition, % at 5.6 µM;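 active = inhibition above a per-campaign cutoff, the mean inhibition of all tested compounds plus 3 SD, cut at about 27% in these data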;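 also: 0% = DMSO wells and 100% = JAK Inhibitor I control wells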
APP 5UTR inh = inhibitors of APP translation via 5'UTR reporter, primary screen, APP 5'UTR luciferase, SH-SY5Y cells | SH-SY5Y APP 5'UTR-luciferase reporter, luminescence | inhibition, % at 2 µM | hit rate 0.82% among 190,000;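 active = inhibition above a set limit, derived from the sample mean plus 3 SD, cut at about 45% in these data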
Ba/F3 V617F tox = reduced viability of JAK2V617F-dependent Ba/F3 cells, primary screen, JAK2V617F inhibitor project, cell-based, Ba/F3 EpoR-JAK2V617F, luminescence. ATP luminescence. inhibition, % at 5.6 µM. hit rate 1.1% among 220,000. AID 1446, 2008;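 active = inhibition above the campaign mean plus 3 SD over all tested compounds, cut at about 24% in these data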;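 also: cytokine-independent growth of Ba/F3 cells driven by EpoR plus mutant JAK2; 0% = DMSO-treated cells and 100% = JAK inhibitor I control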
IEC-6 cytotox = cytotoxicity in IEC-6 intestinal epithelial cells, primary screen, cytotoxicity control for KLF5 inhibitor project, cell-based, luminescence. IEC-6 cytotoxicity, luminescence viability. inhibition, % at 5 µM. hit rate 0.78% among 290,000; in the data active = inhibition above about 22%;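 also: 0% = plate median of test compound wells and 100% = cytotoxic reference compound wells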
b-catenin transl = modulators of beta-catenin nuclear translocation, primary screen, imaging, HeLa cells, immunofluorescence, high-content. nuclear translocation activity, % at 5 µM. hit rate 0.3% among 190,000;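 active = nuclear translocation activity above 50% at 5 µM, with a well cell count of 50 or more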;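 also: per-cell ratio of nuclear to cytoplasmic median beta-catenin stain intensity; plate controls were DMSO negative control for no effect and GSK-3 inhibitor IX positive control for full effect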
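test system = HeLa cells, endogenous beta-catenin | dosing = single 5 µM dose plus 0.02–20 µM confirmation series | times = compound treatment 24 h, 37°C, 5% CO2 | technique = beta-catenin immunofluorescence imaging with DAPI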
MT stabilize HCS = microtubule stabilizers in HeLa cells, primary screen, imaging, high-content imaging. AID 2205, 2009. % tubulin-high responders, % at 10 µM. HeLa tubulin immunostaining HCS, 24 h; share of cells brighter than vehicle mean+2SD. hit rate 0.83% among 200,000;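 active = plate Z-score above 3 for both tubulin-high and condensed-nucleus cell shares, with cell loss under 80%, at 10 µM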;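 also: anti alpha tubulin signal scored within the nucleus-defined area of each cell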
An asterisk follows results filed as active; · = not tested or not shown. Shown are actives, neighbours in structure and some others; about 2.2% of the full set was active somewhere.

SMILES | BaF3 parental | APP 5UTR inh | Ba/F3 V617F tox | IEC-6 cytotox | b-catenin transl | MT stabilize HCS
COc1cccc2cc(C(=O)C3=C(O)C(=O)N(c4cc(C)on4)C3c3cccs3)oc12 (centres undefined) | · | · | · | -2.8 | · | ·
Cc1cccc(NC(=S)N=Nc2c(O)[nH]c3ccccc23)c1 | 3.9 | 45.3* | -1.8 | 37.7* | -4.5 | 2.2
CCC(=O)N1CCc2cc(S(=O)(=O)NC(C(=O)N3CCN(c4ccc(F)cc4)CC3)C(C)C)ccc21 (centres undefined) | · | · | · | 0.2 | · | ·
COc1ccc(S(=O)(=O)NCC(=O)N(CC(=O)NCC2CCCO2)Cc2ccccc2)cc1 (centres undefined) | · | · | · | -4.1 | · | ·
O=C(Nc1nc(-c2ccccc2)cs1)c1ccccc1NS(=O)(=O)c1ccc(F)cc1 | 45.9* | -1.9 | 22.8 | 13.1 | 1.5 | 4.8
O=C(C[n+]1cc(-c2ccccc2)n2c1CCCCC2)c1ccc(Br)cc1 | 72.6* | 6.9 | 61.0* | -1.4 | -0.1 | 2.8
COc1ccc(C(=O)Nc2cc([N+](=O)[O-])ccc2N2CCCC2)cc1 | 1.5 | -3.3 | -1.9 | -2.4 | -2.6 | 1.6
CCC(OC(=O)c1ccco1)C(=O)NCc1ccc2c(c1)OCO2 (centres undefined) | · | · | · | -3.8 | · | ·
O=C(CCc1cccc(Cl)c1)N1CCCC(Nc2ccccc2)C1 (centres undefined) | · | · | · | -1.1 | · | ·
Oc1ccc(/C=N/N2CCN(C3c4ccccc4-c4ccccc43)CC2)cc1 | -3.5 | · | 0.1 | 0.1 | -0.2 | ·
COc1ccc(N2CCc3c(C)nc4c(OC)cccc4c32)cc1 | 77.7* | 86.1* | 87.4* | 69.7* | 104.0* | 26.0*
COCCNC(=O)CN(C(=O)c1ccc(N2CCCC2)nc1)c1ccc(F)c(Cl)c1 | · | · | · | 1.8 | · | ·
Cc1cc2c(cc1C)C(c1cc(Br)ccc1F)CC(=O)N2 (centres undefined) | 6.3 | 21.3 | 0.8 | 12.8 | 23.1 | 27.5*
CN=c1scc(-c2ccc([N+](=O)[O-])cc2)n1/N=C/c1ccco1 | 7.8 | -196.4 | 1.4 | -4.0 | -1.2 | 1.8
CCC(CC)C(=O)N1N=C(c2ccc(NS(C)(=O)=O)cc2)CC1c1ccc(C)cc1 (centres undefined) | -3.5 | · | 5.8 | 5.2 | -0.9 | ·
CN1CCN(S(=O)(=O)c2cccs2)CC1 | 0.3 | 19.4 | -1.3 | -0.3 | 1.2 | 1.0
COc1cccc(OC)c1C(=O)Nc1cccc(-n2cnnn2)c1 | · | · | · | 1.7 | · | ·
S=C1SCN(Cc2cccnc2)CN1Cc1cccnc1 | 51.4* | · | 85.5* | -0.2 | 4.0 | ·
Cc1ccc(C(=O)c2cc([N+](=O)[O-])ccc2N2CCOCC2)cc1 | 5.0 | 93.2* | 5.1 | 1.7 | 8.0 | 18.4*
Cc1ccc(C)c(S(=O)(=O)N2C(=S)NC(=O)C2CC(C)C)c1 (centres undefined) | 3.3 | 76.9* | -1.8 | 0.8 | -1.6 | 1.5
O=C(NCc1ccccn1)c1cc(-c2ccccc2)nc2ccccc12 | 9.2 | 13.4 | -1.2 | 7.9 | 3.1 | 1.7
Cc1ccc(C(=O)Nc2ncc(Cc3ccc(SC(F)F)cc3)s2)cc1 | 1.9 | 92.6* | 3.3 | 2.2 | 135.0* | 7.3
COc1ccccc1NC1=C(N2CCCCC2)C(=O)c2ccccc2C1=O | 99.9* | -10.8 | 100.5* | 11.2 | 2.9 | 4.9
Cc1ccc(C(=O)NC(=S)N(C)C2CCCCC2)cc1 | · | · | · | 6.0 | · | ·
COc1ccc(CCNC(=O)CSc2nnc(CNC(=O)c3cc(OC)c(OC)c(OC)c3)o2)cc1OC | · | · | · | -4.5 | · | ·
SMILES | BaF3 parental | APP 5UTR inh | Ba/F3 V617F tox | IEC-6 cytotox | b-catenin transl | MT stabilize HCS
CCc1ccc(-c2nnn(CCC#N)n2)cc1 | 1.2 | -25.7 | -2.9 | -2.4 | 2.0 | 10.6
COc1cc(NCCCCCCCN)c2ncccc2c1 | 36.8* | -8.0 | 50.3* | 11.1 | -1.2 | 2.6
C=CCOc1c(Br)cc(/C=N/Nc2ccc(C(=O)O)cc2)cc1OCC | 5.8 | -104.5 | 11.8 | 39.4* | -6.6 | 3.3
CCOC(=O)c1cc2c(ccn2-c2ccc(F)cc2)n1CC(=O)NC(C)(C)C | 90.4* | -3.1 | 4.6 | 8.8 | -0.5 | 2.0
Cc1ccc([N+](=O)[O-])cc1NC(=O)c1ccccc1 | 2.9 | 0.1 | -1.2 | -9.7 | -1.3 | 1.0
COc1ccc(NC(=O)CSc2nnc(-c3cnccn3)n2C)cc1OC | · | · | · | 12.4 | · | ·
Cc1cccc2cc(-c3nc4ccc(C(=O)O)cc4[nH]3)c(=O)oc12 | · | · | · | -1.4 | · | ·
O=S(=O)(Nc1ccc2c(c1)OCCO2)c1ccc(F)cc1 | 2.7 | · | 1.1 | -0.9 | · | 2.8
COc1ccccc1N=Nc1ccc(O)c2ncccc12 | · | · | · | 3.7 | · | ·

Compound activity from PubChem.
